In ChEMBL document CHEMBL4765345, “Design, synthesis, and biological evaluation of dual targeting inhibitors of histone deacetylase 6/8 and bromodomain BRPF1” (Eur J Med Chem, 2020):
pIC50, pKd: −log10 of the molar value.

How the values were obtained:
[1] = target: T1, Histone deacetylase 1 (Homo sapiens, UniProt Q13547); assay: Inhibition of recombinant human HDAC1 at 1 uM using Z-(Ac)Lys-AMC as substrate after 90 mins by fluorescence based micro plate assay
Method in brief: (§1)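 Recombinant human HDAC1 or HDAC6 incubated 90 min at 37 °C with 10.5 μM ZMAL (Z-(Ac)Lys-AMC) and increasing inhibitor concentrations, using a homogeneous fluorescence assay. Fluorescence read at Ex 390/Em 460 nm.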

[2] = target: T1, Histone deacetylase 1; assay: Inhibition of recombinant human HDAC1 at 10 uM using Z-(Ac)Lys-AMC as substrate after 90 mins by fluorescence based micro plate assay; method in brief: as §1
[3] = target: T2, Protein deacetylase HDAC6 (Homo sapiens) (UniProt Q9UBN7); assay: Inhibition of recombinant human HDAC6 at 1 uM using Z-(Ac)Lys-AMC as substrate after 90 mins by fluorescence based micro plate assay; method in brief: as §1
T2 sequence (whole entry): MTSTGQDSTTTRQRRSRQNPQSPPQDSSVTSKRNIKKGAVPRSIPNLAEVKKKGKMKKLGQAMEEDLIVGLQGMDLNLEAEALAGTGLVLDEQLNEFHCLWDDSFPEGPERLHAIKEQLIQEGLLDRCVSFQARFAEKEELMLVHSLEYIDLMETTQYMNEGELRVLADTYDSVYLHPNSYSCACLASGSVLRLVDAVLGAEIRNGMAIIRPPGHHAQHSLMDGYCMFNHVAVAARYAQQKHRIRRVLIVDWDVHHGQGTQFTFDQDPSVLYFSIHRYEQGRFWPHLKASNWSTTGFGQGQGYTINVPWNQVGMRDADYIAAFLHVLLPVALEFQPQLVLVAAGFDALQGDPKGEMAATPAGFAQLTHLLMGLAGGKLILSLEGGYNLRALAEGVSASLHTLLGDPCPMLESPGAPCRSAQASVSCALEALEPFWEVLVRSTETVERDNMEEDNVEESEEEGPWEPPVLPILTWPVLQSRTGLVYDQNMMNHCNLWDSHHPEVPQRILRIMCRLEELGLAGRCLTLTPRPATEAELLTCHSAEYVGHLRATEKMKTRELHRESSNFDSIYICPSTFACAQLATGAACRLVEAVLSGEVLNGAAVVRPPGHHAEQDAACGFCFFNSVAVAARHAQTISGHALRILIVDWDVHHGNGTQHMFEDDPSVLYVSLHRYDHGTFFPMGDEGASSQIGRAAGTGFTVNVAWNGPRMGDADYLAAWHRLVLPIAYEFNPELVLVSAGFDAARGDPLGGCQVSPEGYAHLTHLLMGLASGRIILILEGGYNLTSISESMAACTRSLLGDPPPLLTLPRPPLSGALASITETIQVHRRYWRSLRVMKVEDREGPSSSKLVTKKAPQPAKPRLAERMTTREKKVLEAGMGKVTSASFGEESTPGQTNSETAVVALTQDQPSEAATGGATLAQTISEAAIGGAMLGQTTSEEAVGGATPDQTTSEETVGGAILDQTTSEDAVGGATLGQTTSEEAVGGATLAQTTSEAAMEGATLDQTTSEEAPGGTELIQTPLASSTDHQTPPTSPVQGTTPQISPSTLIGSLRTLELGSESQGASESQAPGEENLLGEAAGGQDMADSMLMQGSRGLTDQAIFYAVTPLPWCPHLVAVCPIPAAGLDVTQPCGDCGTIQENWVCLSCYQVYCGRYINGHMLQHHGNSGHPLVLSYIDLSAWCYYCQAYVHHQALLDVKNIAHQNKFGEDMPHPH

[4] = target: T2, Protein deacetylase HDAC6 (Homo sapiens); assay: Inhibition of recombinant human HDAC6 at 10 uM using Z-(Ac)Lys-AMC as substrate after 90 mins by fluorescence based micro plate assay; method in brief: as §1
[5] = target: T3, Histone deacetylase 8 (Homo sapiens, UniProt Q9BY41); assay: Inhibition of human recombinant HDAC8 using H2N-Arg-His-Lys(Ac)-Lys(Ac)-AMC as substrate after 90 mins by fluorescence based micro plate assay
T3 sequence (Q9BY41 whole entry): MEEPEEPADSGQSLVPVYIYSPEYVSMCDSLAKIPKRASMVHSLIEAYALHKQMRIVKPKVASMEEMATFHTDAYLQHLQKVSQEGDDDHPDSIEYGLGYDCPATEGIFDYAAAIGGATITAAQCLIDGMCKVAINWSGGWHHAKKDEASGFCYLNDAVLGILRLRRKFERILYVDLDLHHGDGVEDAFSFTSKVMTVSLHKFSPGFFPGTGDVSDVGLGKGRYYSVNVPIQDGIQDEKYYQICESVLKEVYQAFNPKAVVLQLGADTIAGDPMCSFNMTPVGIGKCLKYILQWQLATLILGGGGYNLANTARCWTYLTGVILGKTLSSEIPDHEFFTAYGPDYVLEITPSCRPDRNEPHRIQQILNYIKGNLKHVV

[6] = target: T4, Peregrin (Homo sapiens, UniProt P55201); assay: Binding affinity to BRPF1 (unknown origin) by Isothermal titration calorimetry; details: read-out: Kd
T4 sequence (P55201 whole entry): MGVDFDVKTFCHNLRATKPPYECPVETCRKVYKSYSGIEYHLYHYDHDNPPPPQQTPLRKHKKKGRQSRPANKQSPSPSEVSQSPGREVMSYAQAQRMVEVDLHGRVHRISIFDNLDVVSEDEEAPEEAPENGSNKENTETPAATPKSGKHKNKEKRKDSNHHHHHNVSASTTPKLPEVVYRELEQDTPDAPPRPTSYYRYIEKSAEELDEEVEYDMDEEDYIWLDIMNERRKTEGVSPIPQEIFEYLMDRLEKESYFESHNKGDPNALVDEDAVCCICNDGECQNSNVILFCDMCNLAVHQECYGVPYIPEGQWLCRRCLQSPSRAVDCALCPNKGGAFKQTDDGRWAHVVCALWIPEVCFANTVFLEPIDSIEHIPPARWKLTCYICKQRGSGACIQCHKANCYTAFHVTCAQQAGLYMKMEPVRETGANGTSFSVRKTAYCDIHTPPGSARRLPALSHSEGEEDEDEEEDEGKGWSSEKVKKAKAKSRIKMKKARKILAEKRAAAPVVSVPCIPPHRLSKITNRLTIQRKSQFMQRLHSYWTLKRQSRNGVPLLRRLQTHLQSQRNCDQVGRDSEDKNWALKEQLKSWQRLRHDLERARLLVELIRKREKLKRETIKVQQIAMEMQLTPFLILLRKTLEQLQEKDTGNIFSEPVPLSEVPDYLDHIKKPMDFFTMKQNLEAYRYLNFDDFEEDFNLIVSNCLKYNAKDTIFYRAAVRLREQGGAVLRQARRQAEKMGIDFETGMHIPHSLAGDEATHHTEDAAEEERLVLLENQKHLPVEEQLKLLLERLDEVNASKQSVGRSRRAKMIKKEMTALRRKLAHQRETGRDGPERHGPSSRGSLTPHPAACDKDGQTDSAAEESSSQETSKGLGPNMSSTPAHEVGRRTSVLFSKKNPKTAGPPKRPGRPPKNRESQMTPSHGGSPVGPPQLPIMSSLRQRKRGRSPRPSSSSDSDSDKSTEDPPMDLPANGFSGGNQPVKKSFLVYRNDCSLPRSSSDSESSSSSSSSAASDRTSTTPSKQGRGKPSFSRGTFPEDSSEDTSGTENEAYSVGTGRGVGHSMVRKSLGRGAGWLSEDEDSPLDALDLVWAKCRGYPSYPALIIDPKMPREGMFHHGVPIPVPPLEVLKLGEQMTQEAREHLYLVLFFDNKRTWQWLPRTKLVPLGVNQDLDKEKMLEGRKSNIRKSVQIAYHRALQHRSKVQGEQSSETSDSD
Method in brief: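 Isothermal titration calorimetry with recombinant BRPF1 (200–400 μM) in the injection syringe titrated into ligand (20–40 μM) in the sample cell. Kd was fitted from the titrations and reported with its P99 interval.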

[7] = system: THP-1; assay: Antiproliferative activity against human THP-1 assessed as reduction in cell growth at 20 uM by CellTiter-non radioactive cell proliferation assay; format: functional
[8] = system: HL-60; assay: Antiproliferative activity against human HL60 assessed as reduction in cell growth at 100 uM by CellTiter-non radioactive cell proliferation assay; format: functional
[9] = system: HL-60; assay: Antiproliferative activity against human HL60 assessed as reduction in cell growth at 20 uM by CellTiter-non radioactive cell proliferation assay; format: functional
[10] = system: HL-60; assay: Antiproliferative activity against human HL60 assessed as reduction in cell growth at 4 uM by CellTiter-non radioactive cell proliferation assay; format: functional
Method in brief: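 HL60 cells plated at 5000 per well and given inhibitor or DMSO vehicle immediately. Compounds diluted from 200x DMSO stocks; three replicates per concentration. Growth read by CellTiter 96 Aqueous (MTS) assay. GI50 is the concentration cutting metabolically active cells by 50% versus DMSO control, taken from absorbance against log concentration.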

[11] = system: THP-1; assay: Antiproliferative activity against human THP-1 assessed as reduction in cell growth at 100 uM by CellTiter-non radioactive cell proliferation assay; format: functional
[12] = system: THP-1; assay: Antiproliferative activity against human THP-1 assessed as reduction in cell growth at 1 uM by CellTiter-non radioactive cell proliferation assay; format: functional
[13] = system: HL-60; assay: Antiproliferative activity against human HL60 assessed as reduction in cell growth at 1 uM by CellTiter-non radioactive cell proliferation assay; format: functional
[14] = target: T1, Histone deacetylase 1; assay: Inhibition of recombinant human HDAC1 using Z-(Ac)Lys-AMC as substrate after 90 mins by fluorescence based micro plate assay; method in brief: as §1
[15] = target: T5, Protein deacetylase HDAC6 (Homo sapiens, UniProt Q9UBN7); assay: Inhibition of recombinant human HDAC6 using Z-(Ac)Lys-AMC as substrate after 90 mins by fluorescence based micro plate assay; method in brief: as §1
T5 sequence (Q9UBN7 whole entry): T2 sequence (whole entry)

T1 sequence (Q13547 whole entry): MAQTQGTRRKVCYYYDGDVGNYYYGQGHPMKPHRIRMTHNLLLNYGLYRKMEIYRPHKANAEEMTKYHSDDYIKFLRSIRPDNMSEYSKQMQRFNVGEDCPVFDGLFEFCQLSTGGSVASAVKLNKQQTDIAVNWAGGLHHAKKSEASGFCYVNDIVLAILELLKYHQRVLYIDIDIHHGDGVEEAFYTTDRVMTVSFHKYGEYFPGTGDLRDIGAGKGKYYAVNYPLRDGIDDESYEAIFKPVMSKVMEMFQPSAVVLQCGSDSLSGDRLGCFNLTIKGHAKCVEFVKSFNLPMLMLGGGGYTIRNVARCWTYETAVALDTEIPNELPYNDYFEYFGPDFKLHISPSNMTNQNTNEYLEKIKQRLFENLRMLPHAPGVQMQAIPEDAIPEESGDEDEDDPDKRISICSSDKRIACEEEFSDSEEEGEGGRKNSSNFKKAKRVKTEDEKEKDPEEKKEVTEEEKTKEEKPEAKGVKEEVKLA

inhibition [1] [%]	inhibition [2] [%]	inhibition [3] [%]	inhibition [4] [%]	pIC50 [5]	pKd [6]	pIC50 [14]	pIC50 [15]	SMILES	inhibition at 20 µM [7] [%]	inhibition at 100 µM [8] [%]	inhibition at 20 µM [9] [%]	inhibition at 4 µM [10] [%]	inhibition at 100 µM [11] [%]	inhibition at 1 µM [12] [%]	inhibition at 1 µM [13] [%]
11	29	15	46	6.64	5.80			COc1cc(C(=O)NO)ccc1CS(=O)(=O)Nc1ccc2c(c1)cc(C)c(=O)n2C	0	0	0	0			
	31	40	68	6.26				COc1ccc(C(=O)NO)cc1CNc1ccc2c(c1)cc(C)c(=O)n2C							
				6.95				Cc1cc2cc(NC(=O)c3cc(C(=O)NO)ccc3Cl)ccc2n(C)c1=O							

Further lines, the compound ahead of its results:

SMILES	inhibition [1] [%]	inhibition [2] [%]	inhibition [3] [%]	inhibition [4] [%]	pIC50 [5]	pKd [6]	pIC50 [14]	pIC50 [15]	inhibition at 20 µM [7] [%]	inhibition at 100 µM [8] [%]	inhibition at 20 µM [9] [%]	inhibition at 4 µM [10] [%]	inhibition at 100 µM [11] [%]	inhibition at 1 µM [12] [%]	inhibition at 1 µM [13] [%]
COc1ccc(C(=O)NO)cc1CS(=O)(=O)Nc1ccc2c(c1)cc(C)c(=O)n2C	4	29	14	63	6.80				0	0	0	0	0	0	
COc1ccc(C(=O)NOCc2ccccc2)cc1S(=O)(=O)Nc1ccc2c(c1)cc(C)c(=O)n2C									20	13					2
Cc1cc2cc(NS(=O)(=O)Cc3ccc(C(=O)NOCc4ccc(O)cc4)cc3)ccc2n(C)c1=O									1				91	0	
Cc1cc2cc(NS(=O)(=O)c3ccc(C(=O)NO)cc3)ccc2n(C)c1=O					6.04	6.76	6.10	6.46		34	6		78	0	3
